Test results from ChEMBL document CHEMBL4422695, “Antiangiogenic Activity of Compounds Isolated from Anarrhinum pedatum” (2019).
The source made the active and inactive calls. The rule behind the calls is not given here.

How the values were obtained:
Danio rerio = species on record: Danio rerio; experiment: Antiangiogenic activity in wild type zebrafish 24 hrs post fertilization embryos assessed as reduction in blood vessel growth at 2 uM treated for 48 hrs by alkaline phosphatase assay relative to control; type: functional; set-up: scale not given: the % may be the effect or the level left
How it was run: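 Wild-type zebrafish embryos from natural mating, raised at 28.5 °C; healthy embryos selected at 24 hpf, dechorionated, one per well in 100 μL embryo water with agent (2 μM) in DMSO 0.2% v/v, 10 per group, exposed 24–72 hpf. Ethanol-dehydrated, diethanolamine buffer (1 M, pH 9.8) washes, p-nitrophenyl phosphate 0.5 mg/mL 30 min RT, NaOH stop, OD 405 nm; percent of control, ≥3 repeats, t-test.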

Chorioallantoic membrane [1] = experiment: Antiangiogenic activity in chicken fertilized egg chorioallantoic membrane at 2 uM after 48 hrs by stereomicroscopic analysis relative to control; type: functional, tissue-based; conditions: Gallus gallus
How it was run: (§1)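 Fertilized chicken eggs incubated at 37 °C, positioned horizontally and rotated; 1 cm2 window opened on day 4, malformed or dead embryos excluded. Test agents at 2 μM (100 μL/egg) or retinoic acid at 3 μM, in DMSO (0.2% v/v) in Tris buffer pH 7.4; ten eggs/group. Reincubated 2 days. CAM microvasculature imaged under stereomicroscope, standardized area quantified; percent of vehicle control, three repeats, t-test.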

Chorioallantoic membrane [2] = experiment: Antiangiogenic activity in chicken fertilized egg chorioallantoic membrane assessed as appearance of less dense microvasculature at 2 uM after 48 hrs by stereomicroscopic analysis; type: functional, tissue-based; conditions: Gallus gallus; how it was run: as §1
Chorioallantoic membrane [3] = experiment: Antiangiogenic activity in chicken fertilized egg chorioallantoic membrane at 3 uM after 48 hrs by stereomicroscopic analysis relative to control; type: functional, tissue-based; conditions: Gallus gallus; how it was run: as §1
Chorioallantoic membrane [4] = experiment: Antiangiogenic activity in chicken fertilized egg chorioallantoic membrane assessed as reduction in capillary formation at 3 uM after 48 hrs by stereomicroscopic analysis; type: functional, tissue-based; conditions: Gallus gallus; how it was run: as §1

| Activity (Danio rerio) | SMILES | Activity (Chorioallantoic membrane [1]) | Activity (Chorioallantoic membrane [2]) | further results |
| --- | --- | --- | --- | --- |
| inactive | C/C(=C\CO[C@@H]1O[C@H](CO)[C@@H](O)[C@H](O)[C@H]1O)CC/C=C(\C)C(=O)O[C@@H]1O[C@H](CO)[C@@H](O)[C@H](O)[C@H]1O | – | – | – |
| inactive | C/C(=C\CO)CC/C=C(\C)C(=O)OC[C@H]1OC(O)[C@H](O)[C@@H](O)[C@@H]1O (some centres not stated) | – | – | – |
| inactive | C/C(=C/CO)CC/C=C(\C)C(=O)OC[C@H]1O[C@@H](O[C@@H]2OC=C(C(=O)O[C@@H]3CO[C@](O)(CO)[C@@H](O)[C@@H]3O)[C@H]3CC[C@](C)(O)[C@@H]23)[C@H](O)[C@@H](O)[C@@H]1O | – | – | – |
| inactive | C/C(=C\CO)CC/C=C(\C)C(=O)O[C@@H]1[C@@H]2O[C@]2(C)[C@H]2[C@H](O[C@@H]3O[C@H](CO)[C@@H](O)[C@H](O)[C@H]3O)OC=C[C@@]12OC(=O)/C(C)=C/CC/C(C)=C/CO | – | – | – |
| inactive | C/C(=C\CO)CC/C=C(\C)C(=O)O[C@@H]1[C@@H]2O[C@]2(CO)[C@H]2[C@H](O[C@@H]3O[C@H](CO)[C@@H](O)[C@H](O)[C@H]3O)OC=C[C@@]12O | – | – | – |
| inactive | C[C@]1(O)CC[C@@H]2C(C(=O)O[C@@H]3CO[C@](O)(CO)[C@@H](O)[C@@H]3O)=CO[C@@H](O[C@@H]3O[C@H](COC(=O)C=Cc4ccc(O)cc4)[C@@H](O)[C@H](O)[C@H]3O)[C@@H]21 (mixture of isomers) | – | – | – |
| inactive | C=C[C@@](C)(O)CC/C=C(\C)C(=O)O[C@@]12C=CO[C@@H](O[C@@H]3O[C@H](CO)[C@@H](O)[C@H](O)[C@H]3O)[C@@H]1[C@@]1(CO)O[C@H]1[C@H]2OC(=O)/C(C)=C/CC/C(C)=C/CO | 31.4% | Active | – |
| inactive | C=C[C@@](C)(O)CC/C=C(\C)C(=O)O[C@@]12C=CO[C@@H](O[C@@H]3O[C@H](CO)[C@@H](O)[C@H](O)[C@H]3O)[C@@H]1[C@@]1(C)O[C@H]1[C@H]2OC(=O)/C(C)=C/CC/C(C)=C/CO | – | – | – |
| inactive | C/C(=C\CO)CC/C=C(\C)C(=O)O[C@@H]1[C@@H]2O[C@]2(CO)[C@H]2[C@H](O[C@@H]3O[C@H](CO)[C@@H](O)[C@H](O)[C@H]3O)OC=C[C@@]12OC(=O)/C(C)=C/CC/C(C)=C/CO | – | – | – |

Further lines, the molecule ahead of its results:

| SMILES | Activity (Danio rerio) | Activity (Chorioallantoic membrane [1]) | Activity (Chorioallantoic membrane [2]) | further results |
| --- | --- | --- | --- | --- |
| C[C@]12O[C@H]1[C@@H](O)[C@]1(O)C=CO[C@@H](O[C@@H]3O[C@H](CO)[C@@H](O)[C@H](O)[C@H]3O)[C@@H]12 [ANTIRRHINOSIDE] | 81% | 29.9% | Active | – |
| COc1cc2c(cc1O)CC[C@@H]1[C@@H]2CC[C@]2(C)[C@@H](O)CC[C@@H]12 [2-METHOXYESTRADIOL] | 52% | – | – | – |
| O=C(/C=C/c1ccccc1)OC[C@H]1O[C@@H](O[C@@H]2OC=C[C@@]3(O)[C@H](O)[C@@H]4O[C@]4(CO)[C@@H]23)[C@H](O)[C@@H](O)[C@@H]1O | inactive | – | – | – |
| C/C(=C\CO)CC/C=C(\C)C(=O)O[C@@H]1[C@@H]2O[C@]2(C)[C@H]2[C@H](O[C@@H]3O[C@H](CO)[C@@H](O)[C@H](O)[C@H]3O)OC=C[C@@]12O | 48.33% | 29.6% | Active | – |
| C[C@]12O[C@H]1[C@@H](OC(=O)/C=C/c1ccccc1)[C@]1(O)C=CO[C@@H](O[C@@H]3O[C@H](CO)[C@@H](O)[C@H](O)[C@H]3O)[C@@H]12 | inactive | 23.9% | Active | – |
| C/C(=C\CO)CC/C=C(\C)C(=O)O[C@@H]1O[C@H](CO)[C@@H](O)[C@H](O)[C@H]1O | 79.82% | – | – | – |
| C[C@]12O[C@H]1[C@@H](OC(=O)C=Cc1ccc(O)cc1)[C@]1(O)C=CO[C@@H](O[C@@H]3O[C@H](CO)[C@@H](O)[C@H](O)[C@H]3O)[C@@H]12 (mixture of isomers) | 77.38% | – | – | – |
| C=C[C@@](C)(O)CC/C=C(\C)C(=O)O[C@@H]1O[C@H](CO)[C@@H](O)[C@H](O)[C@H]1O | 56.98% | 29% | Active | – |
| C=C[C@@](C)(O)CC/C=C(\C)C(=O)OC[C@H]1O[C@@H](O[C@@H]2OC=C(C(=O)O[C@@H]3CO[C@](O)(CO)[C@@H](O)[C@@H]3O)[C@H]3CC[C@](C)(O)[C@@H]23)[C@H](O)[C@@H](O)[C@@H]1O | 72.72% | 21.5% | Active | – |
| CC1=C(/C=C/C(C)=C/C=C/C(C)=C/C(=O)O)C(C)(C)CCC1 | – | – | – | Activity (Chorioallantoic membrane [3]): 45%; Activity (Chorioallantoic membrane [4]): Active |
